Data set [1] in a line: Stability of the compound in PBS buffer assessed as degradation half life at 37 degC by HPLC analysis. Type of data set: physicochemical. A digest of the protocol: (§1)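 Each compound came from a 10 mM stock in methanol or methanol/acetonitrile 85:15, diluted 1:10 into PBS, MEM or human plasma and held at 37 ± 2 °C. Aliquots taken over time were quenched with equal-volume 10 mM ammonium formate pH 3, centrifuged, filtered, diluted 3:10 and run on gradient HPLC-UV (ammonium formate pH 3/acetonitrile; 264/258 nm). Half-lives came from log concentration versus time plots, usually in triplicate.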

A short description of data set [2]: Stability of the compound in MEM assessed as degradation half life at 37 degC by HPLC analysis. Type of data set: physicochemical. The method, boiled down: as §1
The nature of data set [3]: Stability of the compound assessed as degradation half life in presence of plasma at 37 degC by HPLC analysis. Type of data set: ADME, cell-free. The method, boiled down:
as §1

Data set [4] in a line: Antiproliferative activity against human fibroblasts after 48 hrs by resazurin reduction test. It counts as cell-based. The note with it: Fibroblast.
A further data set has as its system MCF7. Description: Antiproliferative activity against human MCF7 cells after 48 hrs by resazurin reduction test. It counts as functional, cell-based. The conditions noted are these: MCF7, 48 h. A digest of the protocol: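 MCF 7 and PA 1 cells were kept as monolayers in MEM with 10% fetal calf serum, 1 mM pyruvate, vitamins, non-essential amino acids and gentamicin, at 37 °C and 5% CO₂. Cells were seeded at 5 × 10³ per well, left 16 h, then exposed continuously for 48 h; DMSO was 0.5% (v/v).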

The test system of the next data set is PA-1. Nature of the data set: Antiproliferative activity against human PA1 cells after 48 hrs by resazurin reduction test. It counts as functional, cell-based. The conditions noted are these: PA-1, 48 h. The method, boiled down:
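MCF 7 and PA 1 cells were kept as monolayers in MEM with 10% fetal calf serum, 1 mM pyruvate, vitamins, non-essential amino acids and gentamicin, at 37 °C and 5% CO₂. Cells were seeded at 5 × 10³ per well, left 16 h, then exposed continuously for 48 h; DMSO was 0.5% (v/v). Resazurin in serum- and phenol red-free MEM was added for 1 h at 37 °C, fluorescence read at ex 530/em 590 nm, and IC₅₀ taken from blank-corrected percent-of-control curves.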

Structures are written as SMILES.

`CC(=O)OC[C@H]1O[C@@H](NC(=O)CCCNC(=O)n2cc(F)c(=O)[nH]c2=O)[C@H](F)[C@@H](OC(C)=O)[C@@H]1OC(C)=O`: the figures for the half-life in data set [1], in data set [2] and in data set [3] were 8 min, 6 min and 10 min, respectively. For the same compound, the IC50 stood at 15 µM in data set [4], 23 µM in the data set with MCF7 and 6 µM in the data set on PA-1.

With `CC(=O)OC[C@H]1O[C@@H](NC(=O)CCCCCNC(=O)n2cc(F)c(=O)[nH]c2=O)[C@H](F)[C@@H](OC(C)=O)[C@@H]1OC(C)=O`, the figures for the half-life in data set [1], in data set [2] and in data set [3] were 11 min, 8 min and 17 min, respectively. The values for the IC50 (in data set [4]; in the data set on MCF7; in the data set on PA-1) were 5 µM, 8.1 µM and 4 µM, respectively.

Take `CC(=O)OC[C@H]1O[C@@H](n2cc(F)c(=O)[nH]c2=O)[C@H](F)[C@@H](OC(C)=O)[C@@H]1OC(C)=O`: the IC50 (in data set [4]; with MCF7; with PA-1) was greater than 50 µM throughout.

On to `CC(=O)OC[C@H]1O[C@@H](NC(=O)Cn2cc(F)c(=O)[nH]c2=O)[C@H](F)[C@@H](OC(C)=O)[C@@H]1OC(C)=O`, for which the IC50 (in data set [4]; in the data set with MCF7; in the data set with PA-1) was greater than 50 µM throughout.

In the case of `CC(=O)OC[C@H]1O[C@@H](NC(=O)CNC(=O)n2cc(F)c(=O)[nH]c2=O)[C@H](F)[C@@H](OC(C)=O)[C@@H]1OC(C)=O`, the half-life came out at 3 min in data set [1], 2 min in data set [2] and 6 min in data set [3]. Also, the IC50 came out at 6.4 µM in data set [4], 11 µM with MCF7 and 3 µM in the data set on PA-1.

As for `O=c1[nH]cc(F)c(=O)[nH]1` [FLUOROURACIL], the IC50 turned out to be 11 µM in data set [4] and 5 µM in the data set on PA-1.

Turning to `CC(=O)OC[C@H]1O[C@@H](Oc2ccc(N(C)C(=O)n3cc(F)c(=O)[nH]c3=O)cc2)[C@H](F)[C@@H](OC(C)=O)[C@@H]1OC(C)=O`, the half-maximal inhibitory concentration (IC50) (in data set [4]; with MCF7; with PA-1) was greater than 50 µM throughout.

Take `CC(=O)OC[C@H]1O[C@@H](NC(=O)CCCN(C)C(=O)n2cc(F)c(=O)[nH]c2=O)[C@H](F)[C@@H](OC(C)=O)[C@@H]1OC(C)=O`: the IC50 (in data set [4]; in the data set with MCF7; with PA-1) was greater than 50 µM each time.

The values are drawn from ChEMBL document CHEMBL1811809, “Design, synthesis and in vitro drug release investigation of new potential 5-FU prodrugs” (Eur J Med Chem, 2011).
